Each structure is given as a SMILES string. Some results are limits rather than exact numbers.

Results on 23 molecules are retold here after ChEMBL document CHEMBL2086363, “Lipophilic Isosteres of a π-π Stacking Interaction: New Inhibitors of the Bcl-2-Bak Protein-Protein Interaction” (ACS Med Chem Lett, 2012).

The target of data set [1] is MCL1-BAK1 complex (Homo sapiens, UniProt Q07820). Briefly: Inhibition of Mcl1-BAK interaction. It counts as protein-complex assay.
The target in data set [2] is Apoptosis regulator Bcl-2/Bcl-2 homologous antagonist/killer (Homo sapiens, UniProt P10415). Briefly: Inhibition of Bcl2-BAK interaction after 1 hr by surface plasmon resonance assay. It counts as protein assay. Put shortly:
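SPR measurement of Bcl-2–Bak binding inhibition. Each value is the average of at least two measurements, with duplicate EC50 values generated in each assay.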

A short description of data set [3]: Oral bioavailability in Sprague-Dawley rat at 10 mg/kg. It counts as ADME, organism-based. The conditions noted are these: in vivo.
Data set [4] addresses Bcl-xL/BAK (Homo sapiens, UniProt Q07817). Kind of data set: Inhibition of Bcl-XL-BAK interaction. Format: protein assay.
The nature of data set [5]: Half life in Sprague-Dawley rat at 1 mg/kg, iv and 10 mg/kg, po. It counts as ADME, organism-based. The conditions noted are these: in vivo.
The nature of data set [6]: Clearance in Sprague-Dawley rat at 1 mg/kg, iv and 10 mg/kg, po. It counts as ADME, organism-based. The conditions noted are these: in vivo.
Data set [7] is described as follows: Volume of distribution at steady state in Sprague-Dawley rat at 1 mg/kg, iv and 10 mg/kg, po. The conditions noted are these: in vivo, read-out: Vdss. Format: ADME, organism-based.
A short description of data set [8]: Selectivity ratio of EC50 for Bcl-XL-BAK interaction to EC50 for Bcl2-BAK interaction.

Sequence of MCL1-BAK1 complex (Q07820 whole entry): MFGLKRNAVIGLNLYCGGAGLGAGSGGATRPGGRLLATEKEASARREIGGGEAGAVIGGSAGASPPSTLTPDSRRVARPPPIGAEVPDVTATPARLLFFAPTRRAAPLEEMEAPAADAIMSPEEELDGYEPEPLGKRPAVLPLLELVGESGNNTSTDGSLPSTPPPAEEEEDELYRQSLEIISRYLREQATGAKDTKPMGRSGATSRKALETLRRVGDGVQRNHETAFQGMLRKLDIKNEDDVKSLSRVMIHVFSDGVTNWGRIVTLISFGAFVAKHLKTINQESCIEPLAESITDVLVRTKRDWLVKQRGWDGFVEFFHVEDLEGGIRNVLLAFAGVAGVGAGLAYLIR
Sequence of MCL1-BAK1 complex (Q16611 whole entry, further chain): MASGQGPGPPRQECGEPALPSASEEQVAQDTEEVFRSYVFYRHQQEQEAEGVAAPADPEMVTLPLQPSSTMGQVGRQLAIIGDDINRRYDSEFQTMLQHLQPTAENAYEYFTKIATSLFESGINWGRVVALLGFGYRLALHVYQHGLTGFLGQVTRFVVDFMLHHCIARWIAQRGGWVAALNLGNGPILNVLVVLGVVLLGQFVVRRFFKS
Sequence of Bcl-xL/BAK (Q07817 whole entry): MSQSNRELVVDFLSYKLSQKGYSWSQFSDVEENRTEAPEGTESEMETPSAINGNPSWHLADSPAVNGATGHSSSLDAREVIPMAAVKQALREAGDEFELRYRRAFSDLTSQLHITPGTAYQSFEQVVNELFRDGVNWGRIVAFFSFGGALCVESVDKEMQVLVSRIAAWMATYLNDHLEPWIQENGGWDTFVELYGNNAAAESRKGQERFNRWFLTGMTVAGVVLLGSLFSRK
Sequence of Bcl-xL/BAK (Q16611 whole entry, further chain): as the sequence (Q16611 whole entry, further chain) above
Sequence of Apoptosis regulator Bcl-2/Bcl-2 homologous antagonist/killer (P10415 whole entry): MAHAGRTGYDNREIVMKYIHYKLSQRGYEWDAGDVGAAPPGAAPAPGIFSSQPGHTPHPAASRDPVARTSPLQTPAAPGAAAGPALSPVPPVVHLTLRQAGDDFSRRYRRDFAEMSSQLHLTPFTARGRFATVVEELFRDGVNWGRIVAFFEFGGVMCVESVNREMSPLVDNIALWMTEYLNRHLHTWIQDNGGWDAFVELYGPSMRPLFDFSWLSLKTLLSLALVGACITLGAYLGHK
Sequence of Apoptosis regulator Bcl-2/Bcl-2 homologous antagonist/killer (Q16611 whole entry, further chain): as the sequence (Q16611 whole entry, further chain) above

With `CC1(C)C2CC[C@@]1(CS(=O)(=O)NC(=O)c1ccc(N3CCN(Cc4ccccc4-c4ccc(Cl)cc4)CC3)cc1)C(=O)C2`, the IC50 (as a rule, the concentration that inhibits the measured activity by half) in data set [1] is more than 50000 nM. Moreover, in data set [2], the EC50 (in general, the midpoint of the concentration-response curve) was determined as 1470 nM.
On the same counts, the results for `O=C(NS(=O)(=O)NC12CC3CC(CC(C3)C1)C2)c1ccc(N2CCN(Cc3ccccc3-c3ccc(Cl)cc3)CC2)cc1` are more than 50000 nM and 2100 nM.
On the same counts, the results for `CCS(=O)(=O)NC(=O)c1ccc(N2CCN(Cc3ccccc3-c3ccc(Cl)cc3)CC2)cc1` are more than 50000 nM and 5310 nM.
In data set [1], `O=C(NS(=O)(=O)CC12CC3CC(CC1C3)C2)c1ccc(N2CCN(Cc3ccccc3-c3ccc(Cl)cc3)CC2)cc1` showed an IC50 of more than 50000 nM. This molecule had an EC50 in data set [2] of 2660 nM.
Turning to `O=C(NS(=O)(=O)CC12CC3CC(CC(C3)C1)C2)c1ccc(N2CCN(Cc3ccccc3-c3ccc(Cl)cc3)CC2)cc1`, in data set [3], the bioavailability – broadly, the share of a dose that reaches the circulation, judged against a reference dose that is usually intravenous – turned out to be 66%. Besides, the EC50 in data set [4] turned out to be 2850 nM; in data set [2], 670 nM. In addition, in data set [5], the half-life (commonly the time needed for the level to fall by half in the phase considered) was 1.3 h. The IC50 in data set [1] is more than 50000 nM. In addition, the clearance in data set [6] is 6 mL/min/kg. The Vd in data set [7] is 0.7 L/kg. Further, the Ratio EC50 in data set [8] amounted to 4.3.
In data set [1], `CC1(C)C2CC[C@]1(CS(=O)(=O)NC(=O)c1ccc(N3CCN(Cc4ccccc4-c4ccc(Cl)cc4)CC3)cc1)C(=O)C2` displayed a 50% inhibitory concentration (IC50) of more than 50000 nM. For the same molecule, the EC50 in data set [2] amounted to 1020 nM.
On the same counts, the results for `O=C(NS(=O)(=O)C12CC3CC(CC(C3)C1)C2)c1ccc(N2CCN(Cc3ccccc3-c3ccc(Cl)cc3)CC2)cc1` are more than 50000 nM and more than 16000 nM.
For the molecule `O=C(NS(=O)(=O)CC12CC3CC(C1)CC(NC(=O)C1CC1)(C3)C2)c1ccc(N2CCN(Cc3ccccc3-c3ccc(Cl)cc3)CC2)cc1`, the midpoint of the response in data set [2], the EC50, lay at 210 nM.
As to `CS(=O)(=O)NC(=O)c1ccc(N2CCN(Cc3ccccc3-c3ccc(Cl)cc3)CC2)cc1`, in data set [1], the IC50 is more than 50000 nM. This molecule also returned an EC50 in data set [2] of 8620 nM.
The molecule `O=C(NS(=O)(=O)CC12CC3CC(CC(Br)(C3)C1)C2)c1ccc(N2CCN(Cc3ccccc3-c3ccc(Cl)cc3)CC2)cc1` came in with a 50% effective concentration (EC50) in data set [2] of 670 nM.
`CC(C)(C)S(=O)(=O)NC(=O)c1ccc(N2CCN(Cc3ccccc3-c3ccc(Cl)cc3)CC2)cc1` showed an IC50 in data set [1] of more than 50000 nM. Besides, in data set [2], the EC50 is more than 16000 nM.
As for `O=C(NS(=O)(=O)CC12CC3CCC(CC(C3)C1)C2)c1ccc(N2CCN(Cc3ccccc3-c3ccc(Cl)cc3)CC2)cc1`, the EC50 worked out at 220 nM in data set [4] and 120 nM in data set [2]. The same molecule showed an IC50 in data set [1] of more than 50000 nM.
In the case of `CC(C)(C)C(=O)NC12CC3CC(CC(CS(=O)(=O)NC(=O)c4ccc(N5CCN(Cc6ccccc6-c6ccc(Cl)cc6)CC5)cc4)(C3)C1)C2`, a half-maximal effect in data set [2] (EC50) was put at 520 nM.
Molecule `O=C(NS(=O)(=O)CC12CC3CC(C1)CC(c1ccccc1)(C3)C2)c1ccc(N2CCN(Cc3ccccc3-c3ccc(Cl)cc3)CC2)cc1` yielded an EC50 in data set [2] of 1970 nM.
In data set [2], `CC12CC3CC(C1)CC(CS(=O)(=O)NC(=O)c1ccc(N4CCN(Cc5ccccc5-c5ccc(Cl)cc5)CC4)cc1)(C3)C2` gave an EC50 of 1100 nM.
In turn, `O=C(NS(=O)(=O)CC12CC3CC(CC(O)(C3)C1)C2)c1ccc(N2CCN(Cc3ccccc3-c3ccc(Cl)cc3)CC2)cc1` gave a bioavailability in data set [3] of more than 100%. The molecule further gave a half-life in data set [5] of 1.3 h. The molecule further returned an EC50 in data set [2] of 300 nM. Besides, the clearance in data set [6] was 16 mL/min/kg. Further, the Vd in data set [7] is 1.2 L/kg.
Consider `O=C(NS(=O)(=O)CCC12CC3CC(CC(C3)C1)C2)c1ccc(N2CCN(Cc3ccccc3-c3ccc(Cl)cc3)CC2)cc1`, for which the IC50 in data set [1] is more than 50000 nM. For the same molecule, the EC50 in data set [2] was found to be 2810 nM.
Consider `CC(=O)NC12CC3CC(CC(CS(=O)(=O)NC(=O)c4ccc(N5CCN(Cc6ccccc6-c6ccc(Cl)cc6)CC5)cc4)(C3)C1)C2`, for which the EC50 in data set [2] worked out at 230 nM.
In turn, `O=C(NS(=O)(=O)CC12CC3CC(C1)CC(OCCN1CCOCC1)(C3)C2)c1ccc(N2CCN(Cc3ccccc3-c3ccc(Cl)cc3)CC2)cc1` returned a 50% effective concentration (EC50) in data set [2] of 310 nM.
Still for that read-out and setting: the same measure for `CC(C)C(=O)NC12CC3CC(CC(CS(=O)(=O)NC(=O)c4ccc(N5CCN(Cc6ccccc6-c6ccc(Cl)cc6)CC5)cc4)(C3)C1)C2`: 160 nM.
On the same count and under the same terms, the same measure for `O=C(NS(=O)(=O)CC12CC3CC(CC(F)(C3)C1)C2)c1ccc(N2CCN(Cc3ccccc3-c3ccc(Cl)cc3)CC2)cc1`: 480 nM.
With `CC1(C)[C@]2(C)CC[C@@H](CS(=O)(=O)NC(=O)c3ccc(N4CCN(Cc5ccccc5-c5ccc(Cl)cc5)CC4)cc3)[C@@]1(C)C2`, the EC50 in data set [4] was 580 nM; in data set [2] it was 420 nM. This molecule also displayed an IC50 in data set [1] of more than 50000 nM.
In turn, `CC1(C)[C@@]2(C)CC[C@H](CS(=O)(=O)NC(=O)c3ccc(N4CCN(Cc5ccccc5-c5ccc(Cl)cc5)CC4)cc3)[C@]1(C)C2` displayed an IC50 in data set [1] of more than 50000 nM. The EC50 in data set [2] is 560 nM.
